Measurements reported in ChEMBL document CHEMBL1123208, “Quantitative structure-activity relationship of the mutagenicity of substituted N-nitroso-N-benzylmethylamines: possible implications for carcinogenicity” (J Med Chem, 1986).

What was measured:
[1] = Concentration in nmol/plate to induce 50 revertants/plate.; format: ADME
Procedure, shortened: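 Ames plate incorporation, S. typhimurium TA 1535, Aroclor-induced male hamster liver S9; duplicate plates, 10-point range 1–1000 µg/plate; 37 °C, 48 h; revertants counted by hand tally. Potency index: concentration (nmol/plate) inducing 50 revertants/plate, taken from linear portion of dose–response curve.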

[2] = tested on: Cricetinae gen. sp.; assay: (§1) compound was tested for mutagenicity against Salmonella tester strain TA 1535 with out hamster S9 mix (3 mg/plate) in cells at dose of 50 ug; format: functional
Procedure, shortened: (§2)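 Plate incorporation assay in S. typhimurium TA 1535 without S9 activation. Compound in Me2SO, 1–1000 µg/plate, duplicate plates, mean revertants/plate; incubated 37 °C for 48 h, colonies hand-counted. Positive if two consecutive doses gave revertants more than twice the concurrent control mean.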

[3] = tested on: Salmonella typhimurium; assay: Mutagenicity against Salmonella tester strain TA 1535 without hamster S9 mix (3 mg/plate) in cells.; format: functional, Salmonella enterica subsp. enterica serovar Typhimurium
[4] = tested on: Salmonella typhimurium; assay: compound was tested for mutagenicity against Salmonella tester strain TA 1535 with hamster S9 mix (3 mg/plate) in cells at dose of 500 ug
[5] = tested on: Salmonella typhimurium; assay: compound was tested for mutagenicity against Salmonella tester strain TA 1535 with out hamster S9 mix (3 mg/plate) in cells at dose of 500 ug
[6] = tested on: Salmonella typhimurium; assay: compound was tested for mutagenicity against Salmonella tester strain TA 1535 with hamster S9 mix (3 mg/plate) in cells at dose of 1000 ug; format: functional, Salmonella enterica subsp. enterica serovar Typhimurium
Procedure, shortened: (§3)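 Plate incorporation assay in S. typhimurium TA 1535 with Aroclor-induced male hamster liver S9 (3 mg/plate). Compound in Me2SO, 1–1000 µg/plate, duplicate plates, mean revertants/plate; incubated 37 °C for 48 h, colonies hand-counted. Positive if two consecutive doses gave revertants more than twice the concurrent control mean.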

[7] = tested on: Salmonella typhimurium; assay: compound was tested for mutagenicity against Salmonella tester strain TA 1535 with hamster S9 mix (3 mg/plate) in cells at dose of 100 ug; format: functional, Salmonella enterica subsp. enterica serovar Typhimurium; procedure, shortened: as §3
[8] = tested on: Salmonella typhimurium; assay: compound was tested for mutagenicity against Salmonella tester strain TA 1535 with hamster S9 mix (3 mg/plate) in cells at dose of 10 ug; format: functional, Salmonella enterica subsp. enterica serovar Typhimurium; procedure, shortened: as §3
[9] = tested on: Salmonella typhimurium; assay: compound was tested for mutagenicity against Salmonella tester strain TA 1535 with hamster S9 mix (3 mg/plate) in cells at dose of 1 ug; format: functional, Salmonella enterica subsp. enterica serovar Typhimurium; procedure, shortened: as §3
[10] = tested on: Salmonella typhimurium; assay: compound was tested for mutagenicity against Salmonella tester strain TA 1535 with hamster S9 mix (3 mg/plate) in cells at dose of 2.5 ug; format: functional, Salmonella enterica subsp. enterica serovar Typhimurium; procedure, shortened: as §3
[11] = tested on: Salmonella typhimurium; assay: compound was tested for mutagenicity against Salmonella tester strain TA 1535 with hamster S9 mix (3 mg/plate) in cells at dose of 250 ug; format: functional, Salmonella enterica subsp. enterica serovar Typhimurium; procedure, shortened: as §3
[12] = tested on: Salmonella typhimurium; assay: compound was tested for mutagenicity against Salmonella tester strain TA 1535 with hamster S9 mix (3 mg/plate) in cells at dose of 25 ug; format: functional, Salmonella enterica subsp. enterica serovar Typhimurium; procedure, shortened: as §3
[13] = tested on: Salmonella typhimurium; assay: compound was tested for mutagenicity against Salmonella tester strain TA 1535 with hamster S9 mix (3 mg/plate) in cells at dose of 500 ug; format: functional, Salmonella enterica subsp. enterica serovar Typhimurium; procedure, shortened: as §3
[14] = tested on: Salmonella typhimurium; assay: compound was tested for mutagenicity against Salmonella tester strain TA 1535 with hamster S9 mix (3 mg/plate) in cells at dose of 5 ug; format: functional, Salmonella enterica subsp. enterica serovar Typhimurium; procedure, shortened: as §3
[15] = tested on: Salmonella typhimurium; assay: compound was tested for mutagenicity against Salmonella tester strain TA 1535 with out hamster S9 mix (3 mg/plate) in cells at dose of 1000 ug; format: functional, Salmonella enterica subsp. enterica serovar Typhimurium; procedure, shortened: as §2
[16] = tested on: Salmonella typhimurium; assay: compound was tested for mutagenicity against Salmonella tester strain TA 1535 with out hamster S9 mix (3 mg/plate) in cells at dose of 100 ug; format: functional, Salmonella enterica subsp. enterica serovar Typhimurium; procedure, shortened: as §2
[17] = tested on: Salmonella typhimurium; assay: compound was tested for mutagenicity against Salmonella tester strain TA 1535 with out hamster S9 mix (3 mg/plate) in cells at dose of 10 ug; format: functional, Salmonella enterica subsp. enterica serovar Typhimurium; procedure, shortened: as §2
[18] = tested on: Salmonella typhimurium; assay: compound was tested for mutagenicity against Salmonella tester strain TA 1535 with hamster S9 mix (3 mg/plate) in cells.; format: functional, Salmonella enterica subsp. enterica serovar Typhimurium; procedure, shortened: as §3
[19] = tested on: Salmonella typhimurium; assay: compound was tested for mutagenicity against Salmonella tester strain TA 1535 with hamster S9 mix (3 mg/plate) in cells. Activity expressed as no. of cells; format: functional, Salmonella enterica subsp. enterica serovar Typhimurium; procedure, shortened: as §3
[20] = tested on: Salmonella typhimurium; assay: compound was tested for mutagenicity against Salmonella tester strain TA 1535 with out hamster S9 mix (3 mg/plate) in cells.; format: functional, Salmonella enterica subsp. enterica serovar Typhimurium; procedure, shortened: as §2
[21] = tested on: Salmonella typhimurium; assay: compound was tested for mutagenicity against Salmonella tester strain TA 1535 with out hamster S9 mix (3 mg/plate) in cells at dose of 1 ug; format: functional, Salmonella enterica subsp. enterica serovar Typhimurium; procedure, shortened: as §2
[22] = tested on: Salmonella typhimurium; assay: compound was tested for mutagenicity against Salmonella tester strain TA 1535 with out hamster S9 mix (3 mg/plate) in cells at dose of 2.5 ug; format: functional, Salmonella enterica subsp. enterica serovar Typhimurium; procedure, shortened: as §2
[23] = tested on: Salmonella typhimurium; assay: compound was tested for mutagenicity against Salmonella tester strain TA 1535 with out hamster S9 mix (3 mg/plate) in cells at dose of 250 ug; format: functional, Salmonella enterica subsp. enterica serovar Typhimurium; procedure, shortened: as §2
[24] = tested on: Salmonella typhimurium; assay: compound was tested for mutagenicity against Salmonella tester strain TA 1535 with out hamster S9 mix (3 mg/plate) in cells at dose of 25 ug; format: functional, Salmonella enterica subsp. enterica serovar Typhimurium; procedure, shortened: as §2
[25] = tested on: Salmonella typhimurium; assay: compound was tested for mutagenicity against Salmonella tester strain TA 1535 with out hamster S9 mix (3 mg/plate) in cells at dose of 500 ug; format: functional, Salmonella enterica subsp. enterica serovar Typhimurium; procedure, shortened: as §2
[26] = tested on: Salmonella typhimurium; assay: as §1; format: functional, Salmonella enterica subsp. enterica serovar Typhimurium; procedure, shortened: as §2
[27] = tested on: Salmonella typhimurium; assay: compound was tested for mutagenicity against Salmonella tester strain TA 1535 with out hamster S9 mix (3 mg/plate) in cells at dose of 5 ug; format: functional, Salmonella enterica subsp. enterica serovar Typhimurium; procedure, shortened: as §2
[28] = tested on: Salmonella typhimurium; assay: compound was tested for mutagenicity against Salmonella tester strain TA 1535 with hamster S9 mix (3 mg/plate) in cells at dose of 50 ug; format: functional, Salmonella enterica subsp. enterica serovar Typhimurium; procedure, shortened: as §3

CN(Cc1ccccc1)N=O
Log 1/C [1]: -3.416
No. of revertants per plate [2]: 14
Activity [3]: 19
No. of revertants per plate [4]: 60
No. of revertants per plate [5]: 17

CN(Cc1cccc(C#N)c1)N=O
Log 1/C [1]: -2.139
Activity [3]: 14
No. of revertants per plate [4]: 185
No. of revertants per plate [5]: 3053

CN(Cc1ccc(F)cc1)N=O
Log 1/C [1]: -2.969
Activity [3]: 15
No. of revertants per plate [6]: 126
No. of revertants per plate [7]: 71
No. of revertants per plate [8]: 22
No. of revertants per plate [9]: 15
No. of revertants per plate [10]: 15
No. of revertants per plate [11]: 71
No. of revertants per plate [12]: 27
No. of revertants per plate [13]: 94
No. of revertants per plate [14]: 21
No. of revertants per plate [15]: 15
No. of revertants per plate [16]: 22
No. of revertants per plate [17]: 17
Activity [18]: 24
Activity [19]: 19
Activity [20]: 8
No. of revertants per plate [21]: 18
No. of revertants per plate [22]: 8
No. of revertants per plate [23]: 11
No. of revertants per plate [24]: 20
No. of revertants per plate [25]: 19
No. of revertants per plate [26]: 16
No. of revertants per plate [27]: 21
No. of revertants per plate [28]: 39

CN(Cc1cccc([N+](=O)[O-])c1)N=O
Log 1/C [1]: -1.796

CN(Cc1ccc(Br)cc1)N=O
Log 1/C [1]: -1.998
Activity [3]: 12
No. of revertants per plate [6]: 201
No. of revertants per plate [7]: 64
No. of revertants per plate [8]: 14
No. of revertants per plate [9]: 12
No. of revertants per plate [10]: 12
No. of revertants per plate [11]: 155
No. of revertants per plate [12]: 21
No. of revertants per plate [13]: 183
No. of revertants per plate [14]: 15
No. of revertants per plate [15]: 15
No. of revertants per plate [16]: 16
No. of revertants per plate [17]: 18
Activity [18]: 13
Activity [19]: 17
Activity [20]: 14
No. of revertants per plate [21]: 14
No. of revertants per plate [22]: 13
No. of revertants per plate [23]: 11
No. of revertants per plate [24]: 14
No. of revertants per plate [25]: 13
No. of revertants per plate [26]: 10
No. of revertants per plate [27]: 21
No. of revertants per plate [28]: 32

COC(=O)c1ccc(CN(C)N=O)cc1
Activity [3]: 14
No. of revertants per plate [4]: 18
No. of revertants per plate [5]: 15

CN(Cc1ccc([N+](=O)[O-])cc1)N=O
Log 1/C [1]: -2.202
Activity [3]: 19
No. of revertants per plate [4]: 176
No. of revertants per plate [5]: 23

CN(Cc1cccc(Cl)c1)N=O
Log 1/C [1]: -1.512
Activity [3]: 17
No. of revertants per plate [4]: 215
No. of revertants per plate [5]: 15
